In ChEMBL document CHEMBL1154507, “Synthesis and characterization of Deltalac-acetogenins that potently inhibit mitochondrial complex I” (Bioorg Med Chem, 2009) one finds IC50 and Activity data, which are given here for 5 molecules.

The source made the active and inactive calls. The rule behind the calls is not given here.

The subject of data set [1] is M059J. In words: Cytotoxicity against human M059J ATCC CRL2366 cells by MTT assay. It counts as functional, cell-based. Background: Tetrazolium dyes change colour on reduction, which living cells bring about.
In data set [2] the test system is A549. In words: Cytotoxicity against human A549 cells by MTT assay. It counts as functional, cell-based.
Data set [3] is described as follows: Cytotoxicity against mouse 3LL cells by MTT assay. It counts as functional, cell-based.
The nature of data set [4]: Inhibition of Electron transport protein complex 1 in bovine heart submitochondrial particles assessed as NADH oxidase activity by spectrophotometric analysis. Also on record: species or system Bos taurus. The method, boiled down: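 Beef-heart inverted SMP (stored at −80 °C in 0.25 M sucrose, 10 mM Tris-HCl pH 7.4) diluted to 0.5 mg/mL and NADH-activated. Inhibitor pre-equilibrated with SMP 5 min in 50 mM Hepes pH 7.5, 5 mM MgCl2. NADH started the reaction. Initial linear rates were read at 340 nm, 30 °C, with DMSO ≤2%. IC50 is half-maximal inhibition of control; mean ± SD, three independent experiments.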

Data set [5] can be described thus: Inhibition of Electron transport protein complex 1 in bovine heart submitochondrial particles assessed as NADH ubiquinone oxidoreductase oxidase activity by spectrophotometric analysis in presence of exogenous ubiquinone 1. Also on record: species or system Bos taurus. A digest of the protocol: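 Activated beef-heart inverted SMP were pre-equilibrated with inhibitor 5 min, then NADH was added at 30 °C. Medium: 0.25 M sucrose, 1 mM MgCl2, 2 mM KCN, antimycin A, ubiquinone Q1, 50 mM phosphate pH 7.4. Rate was followed at 340 nm, DMSO ≤2%. IC50 is half-maximal inhibition of control; mean ± SD of three independent experiments.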

Data set [6] concerns MCF7. Description: Induction of shift to glycolysis in human MCF7 cells assessed as lactate production at 6.6 uM after 3 hrs. The format is functional.
The test system of data set [7] is MCF7. In words: Cytotoxicity against human MCF7 cells by MTT assay. The format is functional, cell-based.
Data set [8] in a line: Cytotoxicity against human MCF10A cells by MTT assay. It counts as cell-based. Particulars: MCF-10A.
The nature of data set [9]: Cytotoxicity against human M059K ATCC CRL2365 cells by MTT assay. The format is functional, cell-based.
For data set [10], the system named is MCF7. Description: Induction of shift to glycolysis in human MCF7 cells assessed as lactate production at < 0.15 uM after 3 hrs. It counts as functional.
The species named for data set [11] is Bos taurus. Description: Inhibition of Electron transport protein complex 1 in bovine heart submitochondrial particles assessed as residual NADH oxidase activity at 1 uM by spectrophotometric analysis.
The species entered for data set [12] is Bos taurus. In words: Inhibition of Electron transport protein complex 1 in bovine heart submitochondrial particles assessed as residual NADH ubiquinone oxidoreductase oxidase activity at 1 uM by spectrophotometric analysis in presence of exogenous ubiquinone 1.
Data set [13] has as its system MCF7. Description: Induction of shift to glycolysis in human MCF7 cells assessed as lactate production at 0.44 uM after 3 hrs. The format is functional.
Data set [14] relates to MCF7. Description: Induction of shift to glycolysis in human MCF7 cells assessed as lactate production at 18.2 uM after 3 hrs. It counts as functional.
In data set [15] the test system is MCF7. Description: Cytotoxicity against human MCF7 cells by SRB assay. The format is functional, cell-based.
Data set [16] can be described thus: Cytotoxicity against human MCF10A cells by SRB assay. It counts as cell-based. As to conditions: mcf-10a. (In general: Sulforhodamine B stains cellular protein and so reports cell mass.)
The next data set relates to ATCC CRL2365. In words: Cytotoxicity against human M059K ATCC CRL2365 cells by SRB assay. The format is functional, cell-based.
For data set [17], the system named is M059J. Description: Cytotoxicity against human M059J ATCC CRL2366 cells by SRB assay. The format is functional, cell-based.
The test system of data set [18] is A549. In words: Cytotoxicity against human A549 cells by SRB assay. It counts as functional, cell-based.
For the next data set, the system named is 3LL. In words: Cytotoxicity against mouse 3LL cells by SRB assay. It counts as functional, cell-based.
The subject of data set [19] is MCF7. In words: Induction of shift to glycolysis in human MCF7 cells assessed as lactate production at 0.38 uM after 3 hrs. The format is functional.

As a reminder, the IC50 is the concentration needed to halve the response being measured. For the molecule `CCCCCCCCCC[C@@H](O)[C@H]1CC[C@H]([C@H]2CC[C@H]([C@H](O)CCCCCCCCCC)O2)O1` [dleta-lac-Acetogenin], the IC50 was more than 20 µM in the data set on M059J [1]; more than 20 µM in the data set with A549 [2]; 0.99 µM in [3]; 0.0123 µM in data set [4]; 10.4 µM in data set [5]; more than 20 µM with MCF7 [7]. For the same molecule, the IC50 in data set [8] and in data set [9] was more than 20 µM each time. In the data set on MCF7 [6], the Activity came to 616 µM.

Take `CCCCCC[C@H]1C(=O)O[C@H](C)[C@H](NC(=O)c2cccc(NC=O)c2O)C(=O)O[C@@H](C)[C@@H]1OC(=O)CC(C)C` [ANTIMYCIN A]: in the data set on MCF7 [10], the Activity was found to be 1520 µM.

Turning to `CCCCc1ccc(OCCC#CC[C@@H](O)[C@H]2CC[C@H]([C@H]3CC[C@H]([C@H](O)CC#CCCOc4ccc(CCCC)cc4)O3)O2)cc1`, the IC50 was more than 16 µM with M059J [1]; more than 16 µM with A549 [2]; 0.48 µM in data set [3]; 0.0388 µM in data set [4]; 1.7 µM in data set [5]; more than 16 µM with MCF7 [7]. Also, the figures for the half-inhibitory concentration (IC50) in data set [8] and in data set [9] were more than 16 µM and 14.6 µM, respectively. Further, the Activity in the data set listed under Bos taurus [11] was 18%; in the data set filed under Bos taurus [12] it was 25%; in the data set with MCF7 [13], 1280 µM.

For `CCCCc1ccc(OCCCCC[C@@H](O)[C@H]2CC[C@H]([C@H]3CC[C@H]([C@H](O)CCCCCOc4ccc(CCCC)cc4)O3)O2)cc1`, the IC50 in the data set with M059J [1] was more than 16 µM; in the data set on A549 [2], more than 16 µM; in [3] it was 0.64 µM; in [4] it was 0.0196 µM; in data set [5] it was more than 15 µM; in the data set on MCF7 [7], more than 16 µM. Further, the IC50 in data set [8] and in data set [9] was more than 16 µM throughout. Also, in the data set with MCF7 [14], the Activity was found to be 572 µM.

`CCCCCCCC#CC[C@@H](O)[C@H]1CC[C@H]([C@H]2CC[C@H]([C@H](O)CC#CCCCCCCC)O2)O1`: the IC50 in the data set on M059J [1] is more than 20.9 µM; in the data set with A549 [2], 13.2 µM; in data set [3], 5.2 µM; in [4], 0.0301 µM; in data set [5], 0.048 µM; with MCF7 [7], 7.6 µM. Further, the IC50 came to 2 µM in data set [8] and 20.3 µM in data set [9]. Moreover, the outcome with MCF7 [15], in the data set with ATCC CRL2365, in the data set on M059J [17], in the data set with A549 [18] and in the data set on 3LL was Active. In addition, the Activity result in [16] is “Active”; in the data set filed under Bos taurus [11], 12%; in the data set filed under Bos taurus [12], 18%; in the data set on MCF7 [19] it was 1080 µM.
